Experimental data as given in ChEMBL document CHEMBL1158789, “Sesquiterpenes from the red alga Laurencia tristicha” (J Nat Prod, 2005).
In brackets after ≈: the same amount, converted by molar mass.

Assays:
Type in all cases: functional, cell-based
[1] = test system: Bel-7402; assay: Cytotoxicity against human Bel7402 cells by MTT assay
Summary of the method: (§1)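 Human tumour lines (A549 lung adenocarcinoma, BGC-823 stomach cancer, Bel 7402 hepatoma, HCT-8 colon cancer, HeLa) were exposed to the compounds and viability was read by MTT. Potency was expressed as IC50 in μg/mL.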

[2] = test system: BGC-823; assay: Cytotoxicity against human BGC823 cells by MTT assay; summary of the method: as §1
[3] = test system: HCT-8; assay: Cytotoxicity against human HCT8 cells by MTT assay; summary of the method: as §1
[4] = test system: HeLa; assay: Cytotoxicity against human HeLa cells by MTT assay; summary of the method: as §1
[5] = test system: A549; assay: Cytotoxicity against human A549 cells by MTT assay; summary of the method: as §1

Row | SMILES | IC50 [1] | IC50 [2] | IC50 [3] | IC50 [4] | IC50 [5]
1 | Cc1ccc([C@]2(C)CC[C@@H](C(C)(C)O)O2)cc1 | > 10 µg/mL | > 10 µg/mL | > 10 µg/mL | > 10 µg/mL | > 10 µg/mL
2 | C=C1[C@](C)(O)CC[C@@]1(C)c1ccc(C)cc1 | > 10 µg/mL | > 10 µg/mL | > 10 µg/mL | > 10 µg/mL | > 10 µg/mL
3 | C=C1[C@](C)(O)CC[C@@]1(C)c1ccc(C)cc1O | > 10 µg/mL | > 10 µg/mL | > 10 µg/mL | > 10 µg/mL | > 10 µg/mL
4 | Cc1cc2c(cc1O)C[C@]1(CC[C@@H]3C[C@@]31C)O2 | > 10 µg/mL | > 10 µg/mL | > 10 µg/mL | > 10 µg/mL | > 10 µg/mL
5 | Cc1ccc(C(C)(O)C/C=C/C(C)(C)O)cc1 (stereo not given) | > 10 µg/mL | > 10 µg/mL | > 10 µg/mL | > 10 µg/mL | > 10 µg/mL
6 | C=C1[C@]2(C)CC[C@@]1(C)c1cc(Br)c(C)cc1O2 | > 10 µg/mL | > 10 µg/mL | > 10 µg/mL | > 10 µg/mL | > 10 µg/mL
7 | Cc1ccc([C@]2(C)CC[C@H](C(C)(C)O)O2)cc1 | > 10 µg/mL | > 10 µg/mL | > 10 µg/mL | > 10 µg/mL | > 10 µg/mL
8 | Cc1ccc([C@]2(C)CC[C@@H]3C[C@@]32C)cc1O | > 10 µg/mL | > 10 µg/mL | > 10 µg/mL | > 10 µg/mL | > 10 µg/mL
9 | C=C1[C@](C)(O)CC[C@@]1(C)c1ccc(C)c(O)c1 | > 10 µg/mL | > 10 µg/mL | > 10 µg/mL | > 10 µg/mL | > 10 µg/mL
10 | Cc1cc2c(cc1Br)[C@]1(C)CC[C@H](C)[C@]1(CO)O2 [APLYSINOL] | > 10 µg/mL | > 10 µg/mL | > 10 µg/mL | > 10 µg/mL | > 10 µg/mL
11 | Cc1cc2c(cc1Br)[C@]1(C)CC[C@H](C)[C@]1(C)O2 [APLYSIN] | > 10 µg/mL | > 10 µg/mL | > 10 µg/mL | > 10 µg/mL | > 10 µg/mL
12 | CC(C)=CCCC(C)(O)c1ccc(C)cc1 (stereo not given) [GOSSONOROL] | > 10 µg/mL | > 10 µg/mL | > 10 µg/mL | > 10 µg/mL | > 10 µg/mL
13 | CC1(C)[C@]23C[C@H](Br)[C@@](C)(Cl)C[C@@H]2O[C@]1(Br)[C@H](O)[C@H]1O[C@]13C [JOHNSTONOL] | > 10 µg/mL | > 10 µg/mL | > 10 µg/mL | > 10 µg/mL | > 10 µg/mL
14 | Cc1cc(O)c([C@]2(C)CC[C@@H]3C[C@@]32C)cc1-c1cc([C@]2(C)CC[C@@H]3C[C@@]32C)c(O)cc1C [LAUREBIPHENYL] | 1.91 µg/mL (≈ 4.44 µM) | 1.22 µg/mL (≈ 2.83 µM) | 1.77 µg/mL (≈ 4.11 µM) | 1.61 µg/mL (≈ 3.74 µM) | 1.68 µg/mL (≈ 3.9 µM)
